Compound activity from PubChem.
Env fusion inh: inhibitors of HIV-1 Env-driven cell-cell fusion, primary screen, HeLa-JRFL effector, CEM21 target cells, luciferase; AID 651610, 2012; inhibition, % at 12.3 µM; 360,000 tested, 1.1% active;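 active means mean replicate inhibition score of at least 50 and every replicate individually at or above 50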
GSIS activator: GLuc luminescence reporter in INS-1E cells, primary screen for activators of glucose-dependent secretion of insulin; INS-1E GLuc reporter insulin secretion, 2-3 h; activation, % at 16.6 µM; 370,000 tested, 0.61% active; AID 743287, 2014;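 active means lowest replicate activation of at least 40%, so every replicate reaches that level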
Ecoli rRNA inh: reduced GFP signal of wild-type E. coli, primary screen, bacterial rRNA inhibitor project, GFP/RFP fluorescence, OD600, single point. 350,000 tested, 1.6% active. GFP signal change (wild-type ribosome), % (no concentration beside the values). E. coli WT GFP vs humanized-ribosome RFP mutants, 24 h; hits give low values; DMSO median 0, no signal -100;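 active means significant combined selectivity score with lowered wild-type GFP, culture density cut under 30%, mutant RFP and density less affected; inactive means any of these conditions unmet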
F508del corr: F508del CFTR correction, initial screen, CFBE line, single point | CFBE cells, YFP halide quenching; stimulated with forskolin plus potentiator P3; % fluorescence drop versus neutral controls | activity (quench increase), % at 7.58 µM | 350,000 tested, 0.36% active | AID 720511, 2013;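 active means mean added fluorescence quench of at least 8% versus neutral control, with both replicates also reaching 8%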;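 further: cells transiently co-express mutant CFTR-F508del with the halide-sensitive YFP; corrector assay measuring rescue of mutant channel to the surface after 24 h compound exposure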
Cneo AK release: Cryptococcus neoformans cell lysis inducers, primary screen, AK release luminescence, single concentration; C. neoformans lysis, adenylate kinase release luminescence, 4 h; normalised: neutral wells 0, clomiphene wells 100; lysis activity, % at 15 µM; 360,000 tested, 0.2% active; AID 651654, 2012;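 active means mean lysis activity across replicates of at least 80%, whatever share of replicates individually reach that level; inactive means mean lysis activity below 80%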
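Assay system: Cryptococcus neoformans yeast cells / Dosing: single-point compound dose / Timing: 4 h at 37 °C static, read 1 h later / Measured by: luminescence of released adenylate kinase using an AK detection reagent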
miR122 inh: miR-122 Renilla sensor signal increase in Huh7, primary screen, miR-122 inhibitor project, cell-based, single point, plate reader; Huh7 miR-122 Renilla luciferase sensor, 48 h; neutral wells = 0, positive control = 100; activation (reporter increase), % at 12.5 µM; 340,000 tested, 0.3% active; AID 602342, 2012;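 active means mean replicate activation score at least 90 and every replicate individually at or above 90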;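 further: higher luciferase means less miR-122 activity so hits act as miR-122 inhibitors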
A number is an active result; . = inactive; ? = inconclusive; / = no result given; [ ] = dose if it differs, or a comment. Compounds with a hit are over-represented: about 3.1% of the library has one in this group of screens.

SMILES	Env fusion inh	GSIS activator	Ecoli rRNA inh	F508del corr	Cneo AK release	miR122 inh
CN1CCN(C(=O)C[C@@H]2CC[C@@H]3[C@H](COC[C@@H](O)CN3C(=O)Nc3ccc(Cl)cc3)O2)CC1	/	.	.	.	.	.
COc1ccc(-c2cc(NC=O)c3ncc(-c4ccc(OC)c(OC)c4)n3c2)cc1	.	52	.	8.4	.	.
CCCCCc1c(-c2ccc(OC)cc2)ncn1CCc1ccccc1OC	62	.	.	.	/	/
O=C(C[C@H]1CC[C@@H]2[C@H](COC[C@@H](O)CN2C(=O)Nc2cc(Cl)cc(Cl)c2)O1)N1CCOCC1	.	.	-34	.	.	.
NNC(=O)c1ccc(N2CCc3ccccc32)c([N+](=O)[O-])c1	.	.	.	.	.	.
COc1ccc(CNC(=O)c2cc(-c3ccc(OC)c(OC)c3)on2)cc1	.	78.0	/	/	.	.
O=C(C[C@@H]1CC[C@@H]2[C@H](COC[C@H](O)CN2S(=O)(=O)c2ccccc2)O1)NCCN1CCCCC1	.	.	.	.	.	.
O=S(=O)(Nc1cccc2ccccc12)c1cccc2nonc12	.	.	-27.4	.	.	.
C[C@H](CO)N1C[C@H](C)[C@H](CN(C)C(=O)Nc2ccccc2)Oc2c(NS(=O)(=O)c3ccc(F)cc3)cccc2C1=O	88[16.7 µM]	.	.	.	.	.
CC(C)OP(=O)(c1ccc(N(C)C)cc1)C(O)c1ccccc1 (centres undefined)	.	/	/	/	.	.
Cc1sc(NC(=S)NC(=O)CCc2ccccc2)c(C(N)=O)c1C	.	.	.	12	/	.
CCCCc1ccc(NC(=O)CSc2nc3ncccc3[nH]2)cc1	.	.	-26	.	.	.
CN(C)CC(=O)Nc1ccc2c(c1)[C@H]1C[C@@H](CC(=O)NCCc3ccccc3)O[C@@H](CO)[C@H]1O2	.	.	.	.	.	.
CC(C)NC(=O)Nc1ccc2c(c1)C(=O)N([C@@H](C)CO)C[C@@H](C)[C@H](CN(C)C(=O)Nc1ccc(F)cc1)OCCCC[C@H](C)O2	.	.	.	.	.	.
CN(C)S(=O)(=O)c1ccc2c(c1)C(=O)c1cc(S(=O)(=O)N(C)C)ccc1CC2	.	.	.	.	.	.
NS(=O)(=O)c1ccc(NC(=O)N2c3ccccc3Sc3ccccc32)cc1	/	.	-45	.	/	.
CCN(CC)CCNc1ccc(CO)c2sc3ccccc3c(=O)c12	.	/	.	.	.	.
CC(C)(C)c1ccc(-n2ncc3c2CCCC3NC(=O)CN2CCCC2=O)cc1 (centres undefined)	68	.	.	.	.	/
CCC(=O)N1CCCc2cc(S(=O)(=O)N3CCN(c4ncccn4)CC3)ccc21	.	.	.	.	.	.
C[C@@H]1CN([C@@H](C)CO)S(=O)(=O)c2ccc(-c3cccc(C(=O)N(C)C)c3)cc2O[C@H]1CN(C)C(=O)Cc1ccccn1	.	.	.	.	.	/
COc1ccc(CC(=O)OCC(=O)c2ccc(OC)c(OC)c2)cc1	.	41	.	.	.	.
S=C(NCC1CCCO1)N1CCN(c2nc(-c3ccc(Cl)cc3)cs2)CC1 (centres undefined)	57	.	.	.	.	.
CN(C)S(=O)(=O)c1ccc(N2CCCC2)c(C(=O)NC(c2ccccc2)c2ccccc2)c1	?	/	/	/	.	.
CCS(=O)(=O)N1CCCCN2[C@@H](CO)[C@@H](c3ccc(C4=CCCC4)cc3)[C@@H]2C1	/	.	.	.	.	.
CCCCCN(C(=O)CCc1cn(CCCCC)c2ccccc12)c1ccc(Oc2cccnc2)cc1	57.9	.	.	.	/	/
O=C1CN(C(=O)c2ccc(Br)o2)C(c2ccccc2)c2cc(Cl)ccc2N1 (centres undefined)	58	.	.	.	.	.
COc1ccc(C(=O)Nc2ccc3c(c2)C(=O)N(C)C[C@H](OC)[C@@H](C)CN(C)[C@H](C)CO3)cc1	.	.	.	.	.	/
